Shown are actives, neighbours in structure and some others; about 1.2% of the full set was active somewhere.
GC-B act: GC-B (human) receptor activation | P20594 | activation, % at 10 µM | 0.11% of 370,000 active | HEK293-GC-B cells, CNP EC30, cGMP TR-FRET; 0% at EC30 CNP, 100% saturating CNP;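 active means activation at 10 µM reaching about 35% in either raw or pattern-adjusted values, limit read from the data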
NPR1 activator: GC-A (human) enzyme activation; AID 1671463; HEK293 GC-A cells, cGMP TR-FRET, EC30 ANP; 0% at EC30 ANP, 100% saturating ANP; 0.14% of 370,000 active; activation, % at 10 µM; in the data active means activation above about 40%
Target sequence (P16066 whole entry, looked up): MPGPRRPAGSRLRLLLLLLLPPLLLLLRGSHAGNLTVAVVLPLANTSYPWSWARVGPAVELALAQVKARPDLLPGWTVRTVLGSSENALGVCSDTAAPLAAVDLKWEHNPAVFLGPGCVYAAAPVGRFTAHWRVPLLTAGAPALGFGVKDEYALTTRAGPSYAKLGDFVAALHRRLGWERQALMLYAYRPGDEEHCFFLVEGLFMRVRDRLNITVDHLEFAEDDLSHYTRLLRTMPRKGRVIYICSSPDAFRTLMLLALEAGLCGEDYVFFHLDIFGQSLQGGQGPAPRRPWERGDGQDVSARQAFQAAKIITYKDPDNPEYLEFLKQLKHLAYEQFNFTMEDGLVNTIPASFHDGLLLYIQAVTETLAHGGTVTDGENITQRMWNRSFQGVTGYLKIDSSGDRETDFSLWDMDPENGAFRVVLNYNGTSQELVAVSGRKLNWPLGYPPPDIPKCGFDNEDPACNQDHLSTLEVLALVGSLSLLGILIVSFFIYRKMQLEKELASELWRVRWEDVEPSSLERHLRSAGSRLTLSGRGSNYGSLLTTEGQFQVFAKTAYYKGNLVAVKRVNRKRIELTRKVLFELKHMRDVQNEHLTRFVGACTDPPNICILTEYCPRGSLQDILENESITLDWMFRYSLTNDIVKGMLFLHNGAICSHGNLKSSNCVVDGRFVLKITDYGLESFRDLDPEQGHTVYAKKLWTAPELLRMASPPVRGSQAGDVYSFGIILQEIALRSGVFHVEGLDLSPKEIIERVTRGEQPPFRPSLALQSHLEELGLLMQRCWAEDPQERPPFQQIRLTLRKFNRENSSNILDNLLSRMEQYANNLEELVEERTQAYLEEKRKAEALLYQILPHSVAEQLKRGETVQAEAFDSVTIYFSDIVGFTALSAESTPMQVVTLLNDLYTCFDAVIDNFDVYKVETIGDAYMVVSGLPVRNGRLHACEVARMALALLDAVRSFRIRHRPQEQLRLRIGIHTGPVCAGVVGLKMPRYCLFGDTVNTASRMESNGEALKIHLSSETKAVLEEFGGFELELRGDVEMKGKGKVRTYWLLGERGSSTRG
ARFGAP1 inh: rat ARFGAP1 inhibition; Q62848; Arfgap1-stimulated ARF1 GTP hydrolysis, GDP FP detection; inhibition, % at 16.5 µM; 0.26% of 360,000 active; AID 651572;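 active means inhibition above a per-plate limit, mean inhibition of low control wells plus 3 SD, cut at about 25% in these data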;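 further: 0% = DMSO wells with enzyme and 100% = wells lacking Arfgap1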
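system = rat Arfgap1 catalytic domain, aa 1-136 | technique = FP, GDP Alexa 633 tracer displaced from anti-GDP antibody, 620/688 nm | compound = one concentration, 16.5 µM, DMSO 1.26% | medium = HEPES-based buffer, pH 7.5 | timing = compound-enzyme preincubation 20 min, reaction 120 min, detection 60 min, 25 °C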
HCV core dimer: blocks dimerization of HCV core protein; TR-FRET GST/Flag-core106 dimerization, 1536-well; inhibition, % at 5 µM; 0.33% of 300,000 active;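 active means inhibition above the mean of all tested compounds plus 3 SD, set per screening campaign, cut at about 45% in these data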
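Material: Tagged HCV core106 pair (GST and Flag) | Amount: GST-core106 13.5 nM, Flag-core106 17 nM | Medium: KF-containing HEPES buffer, pH 7.45, DTT, CHAPS, BSA | Reagent: Eu donor and XL665 acceptor anti-tag antibodies | Schedule: 4 h at 22.5 °C | Technique: Time-resolved FRET, ex 340 nm, em 617 and 671 nm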
Fh CTSL1 inh: cathepsin L1 inhibition, PFM18AAP counter-screen | 0.49% of 300,000 active | inhibition, % at 5.96 µM | recombinant F. hepatica cathepsin L1, Z-Leu-Arg-MCA fluorescence;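 active means inhibition above the mean of all tested compounds plus 3 SD, set per screening campaign, cut at about 17% in these data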;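 further: 0% = plate median of test compound wells and 100% = 1 µM Z-Phe-Ala-diazomethylketone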
ASAP1 GAP inh: blocks human ASAP1-stimulated Arf1 GTP hydrolysis; inhibition, % at 16.5 µM; Q9ULH1; AID 624377; GDP FP detection; 0.19% of 360,000 active; in the data active means inhibition above about 25%;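 further: 0% = vehicle with enzyme and substrate and 100% = no enzyme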
* marks the source's active call; other numbers are inactive results.

Results for COc1ccc(C(C#N)N2N=C(C)CC2c2ccccc2)cc1 (stereo not given) ?
GC-B act: -1; NPR1 activator: 2; ARFGAP1 inh: -6; HCV core dimer: -1; Fh CTSL1 inh: 3; ASAP1 GAP inh: 2

How did c1ccc(Cc2nnc3sc(-c4cccnc4)nn23)cc1 do in these assays?
GC-B act: -3; NPR1 activator: -5; ARFGAP1 inh: -13; HCV core dimer: 10; Fh CTSL1 inh: 22*; ASAP1 GAP inh: 2

Results for COCCn1c(SCC(=O)Nc2ccccc2F)nc2c([nH]c3ccccc32)c1=O ?
GC-B act: 2; NPR1 activator: 55*; ARFGAP1 inh: 5; HCV core dimer: 10; Fh CTSL1 inh: 1; ASAP1 GAP inh: 14

What do the screens show for `COC(=O)c1cccc(NC(=O)c2cccc(OC)c2)c1`?
GC-B act: -3; NPR1 activator: -1; ARFGAP1 inh: -8; HCV core dimer: -1; Fh CTSL1 inh: -2; ASAP1 GAP inh: 3

Results for COc1ccc(NS(=O)(=O)c2cccc(C(=O)NNC(=O)CNC(=O)c3ccco3)c2)cc1 ?
GC-B act: 1; NPR1 activator: -2; ARFGAP1 inh: -4; HCV core dimer: 1; Fh CTSL1 inh: -6; ASAP1 GAP inh: -5

How did NC(=O)c1c(NC(=O)C2c3ccccc3Oc3ccccc32)sc2c1CCCCC2 do in these assays?
GC-B act: 1; NPR1 activator: -1; ARFGAP1 inh: 3; HCV core dimer: 50*; Fh CTSL1 inh: -4; ASAP1 GAP inh: -7

How did COc1cccc(-n2c(SCC(=O)Nc3cc(C)on3)nc3c([nH]c4ccccc43)c2=O)c1 do in these assays?
GC-B act: -3; NPR1 activator: 80*; ARFGAP1 inh: 2; HCV core dimer: 36; Fh CTSL1 inh: 0; ASAP1 GAP inh: -4

What do the screens show for `Cc1ccccc1-n1nc2c(c1NC(=O)c1cc3ccccc3oc1=O)CS(=O)(=O)C2`?
GC-B act: 38*; NPR1 activator: 31; ARFGAP1 inh: -10; HCV core dimer: 1; Fh CTSL1 inh: 4; ASAP1 GAP inh: -17

What do the screens show for `CCC(=O)NC(=S)NNC(=O)c1ccc(O)cc1`?
GC-B act: 85*; NPR1 activator: 1; ARFGAP1 inh: 16; HCV core dimer: -5; Fh CTSL1 inh: 1; ASAP1 GAP inh: 11

What do the screens show for `CCOC(=O)c1c(C)[nH]c(C)c1C(=O)COC(=O)CNC(=O)C1CCCCC1`?
GC-B act: 2; NPR1 activator: 1; ARFGAP1 inh: 5; HCV core dimer: 3; Fh CTSL1 inh: 54*; ASAP1 GAP inh: -1

Results for O=C(O)CCc1ccc(-c2ccc(Cl)cc2)o1 ?
GC-B act: -2; NPR1 activator: 45*; ARFGAP1 inh: 11; HCV core dimer: -14; Fh CTSL1 inh: 0; ASAP1 GAP inh: -7

How did Nc1nc2c(ncn2[C@@H]2O[C@H](C(=O)N[C@@H](Cc3ccccc3)C(=O)NCc3ccc4c(c3)OCO4)[C@@H](O)[C@H]2O)c(=O)[nH]1 do in these assays?
GC-B act: 0; NPR1 activator: 2; ARFGAP1 inh: -2; ASAP1 GAP inh: -8

How did CCc1ccc(N2C(=O)C(Cl)=C(N3CCOCC3)C2=O)cc1 do in these assays?
GC-B act: -3; NPR1 activator: 0; ARFGAP1 inh: -9; HCV core dimer: 3; Fh CTSL1 inh: 32*; ASAP1 GAP inh: 7

How did COc1ccccc1Nc1c([N+](=O)[O-])cncc1[N+](=O)[O-] do in these assays?
GC-B act: 1; NPR1 activator: -2; ARFGAP1 inh: 7; HCV core dimer: 6; Fh CTSL1 inh: 3; ASAP1 GAP inh: 2

Results for COc1ccc(Cc2nnc(SCC(=O)N3CCCCC3)o2)cc1 ?
GC-B act: 0; NPR1 activator: 0; ARFGAP1 inh: 1; HCV core dimer: -15; Fh CTSL1 inh: 17*; ASAP1 GAP inh: 1

What do the screens show for `O=C(c1ccc2c(=O)n3c(nc2c1)CCCCC3)N1CCN(c2ccc(Cl)cc2)CC1`?
GC-B act: 2; NPR1 activator: -1; ARFGAP1 inh: -12; HCV core dimer: 6; Fh CTSL1 inh: 0; ASAP1 GAP inh: 6

Results for CCOC(=O)c1nn(-c2cccc(Cl)c2)c2nc(CC(C)C)c(C#N)c(=O)n12 ?
GC-B act: -2; NPR1 activator: 3; ARFGAP1 inh: 8; HCV core dimer: 11; Fh CTSL1 inh: 1; ASAP1 GAP inh: 3

What do the screens show for `O=c1oc2ccccc2n1CSC1=NCCS1`?
GC-B act: -1; NPR1 activator: -3; ARFGAP1 inh: 1; HCV core dimer: 3; Fh CTSL1 inh: 1; ASAP1 GAP inh: -5

Results for O=C(CSc1nnc(-c2ccc(Cl)cc2)n1Cc1ccco1)c1cccs1 ?
GC-B act: -1; NPR1 activator: 0; ARFGAP1 inh: 8; HCV core dimer: 47*; Fh CTSL1 inh: 3; ASAP1 GAP inh: -2

Results for COc1ccc(C)cc1NC(=O)C(OC(=O)CNC(=O)c1cccc(F)c1)c1ccccc1 (stereo not given) ?
GC-B act: -10; NPR1 activator: -9; ARFGAP1 inh: -1; HCV core dimer: -3; Fh CTSL1 inh: 29*; ASAP1 GAP inh: -6

Results for CC1=NN(c2ccccc2)C(=O)/C1=C/c1ccc(Cl)cc1 ?
GC-B act: 12; NPR1 activator: 18; ARFGAP1 inh: 28*; ASAP1 GAP inh: -10

Results for Cc1ccsc1-c1nc(-c2ccccc2)c(-c2ccccc2)[nH]1 ?
GC-B act: 6; NPR1 activator: -8; ARFGAP1 inh: -8; HCV core dimer: 0; Fh CTSL1 inh: 19*; ASAP1 GAP inh: -9

What do the screens show for `CCN(CC)C(=O)CSc1ncnc2sccc12`?
GC-B act: 3; NPR1 activator: -1; ARFGAP1 inh: 5; HCV core dimer: 5; Fh CTSL1 inh: -1; ASAP1 GAP inh: 3

What do the screens show for `COc1ccc(Cl)c2c1[nH]c1nc(SCc3cccnc3)nnc12`?
GC-B act: 43*; NPR1 activator: 32; ARFGAP1 inh: 6; HCV core dimer: 1; Fh CTSL1 inh: -3; ASAP1 GAP inh: 5

How did Cc1cc2oc(C(=O)Nc3ccc(S(=O)(=O)Nc4nccs4)cc3)cc(=O)c2cc1Cl do in these assays?
GC-B act: 0; NPR1 activator: -4; ARFGAP1 inh: 0; HCV core dimer: 58*; Fh CTSL1 inh: 3; ASAP1 GAP inh: 16

Results for O=c1[nH]cn[nH]1 ?
GC-B act: -7; NPR1 activator: 3; ARFGAP1 inh: 9; HCV core dimer: -3; Fh CTSL1 inh: 19*; ASAP1 GAP inh: -8

What do the screens show for `CCOC(=O)c1c(C)[nH]c(C)c1C(=O)CSc1nnc(N)s1`?
GC-B act: -3; NPR1 activator: -8; ARFGAP1 inh: 2; HCV core dimer: 0; Fh CTSL1 inh: -5; ASAP1 GAP inh: 13

Results for O=C(CSc1nnc(C2CCCCC2)o1)N1CCCCC1 ?
GC-B act: 6; NPR1 activator: 2; ARFGAP1 inh: 2; HCV core dimer: -6; Fh CTSL1 inh: 23*; ASAP1 GAP inh: -7
